TNAP inh noacc: human TNAP enzyme inhibitors, primary screen, biochemical, luminescent, no phosphate acceptor, uHTS; purified TNAP, CDP-star luminescence, 30 min; Alkaline phosphatase, tissue-nonspecific isozyme (Homo sapiens), P05186; inhibition, % at 20 µM; actives 0.26% (n = 200,000);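 active = tissue-nonspecific alkaline phosphatase inhibition above about 50% at 20 µM in the single-dose screen, limit read from the data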
TNAP act hiacc: TNAP activators at high phosphate acceptor level, primary screen, biochemical, luminescence, uHTS; 200,000 tested, under 10 active; activation factor at 20 µM; purified TNAP, CDP-star luminescence, 1 M DEA, 30 min; active compounds read high; 0 = EDTA background, 1 = DMSO-only activity; Alkaline phosphatase, tissue-nonspecific isozyme (Homo sapiens), P05186;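 active = activation factor at least 2 at 20 µM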
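Measured by: Luminescent substrate turnover signal | Test system: Human TNAP | Input: TNAP 1/800 final | Dosing: 20 µM single point | Schedule: 30 min, room temperature | Controls: EDTA wells as negative control, DMSO wells as positive control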
PMI act hi M6P: human PMI activators, high substrate, primary screen, biochemical, fluorescence intensity, near-saturating mannose 6-phosphate; actives 0.34% (n = 190,000); coupled PMI enzyme assay, resazurin fluorescence, 20 min; active compounds read high; 1 = untreated enzyme, 0 = substrate-free blank; activation factor at 20 µM; AID 1216, 2008;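 active = activation factor of 2 or more at 20 µM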
Target sequence (P34949 whole entry, looked up): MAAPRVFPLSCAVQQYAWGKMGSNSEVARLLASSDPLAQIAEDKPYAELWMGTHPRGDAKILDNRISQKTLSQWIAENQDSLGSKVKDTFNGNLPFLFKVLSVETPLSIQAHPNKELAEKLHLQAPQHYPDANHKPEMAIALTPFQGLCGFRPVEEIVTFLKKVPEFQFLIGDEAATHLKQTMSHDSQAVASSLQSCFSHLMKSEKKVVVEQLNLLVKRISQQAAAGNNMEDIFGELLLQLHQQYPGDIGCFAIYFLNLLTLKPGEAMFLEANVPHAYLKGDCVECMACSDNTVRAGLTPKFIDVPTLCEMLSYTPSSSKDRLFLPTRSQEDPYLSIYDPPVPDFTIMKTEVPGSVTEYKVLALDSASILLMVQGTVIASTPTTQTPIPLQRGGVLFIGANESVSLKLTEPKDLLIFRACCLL
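assay system = human phosphomannose isomerase with PGI, G6PDH, diaphorase coupling enzymes | quantity = 15 ng/mL PMI | incubation = enzyme reaction with compound 20 min at room temperature | medium = HEPES pH 7.4 buffer with MgCl2 and Tween-20 | compound dosing = one concentration, 20 µM, in 1% DMSO | measured by = Diaphorase-driven resazurin-to-resorufin fluorescence, excitation 544, emission 590 nm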
TNAP inh hi DEA: human TNAP enzyme inhibitors, primary screen, biochemical, luminescent, high phosphate acceptor level, uHTS | purified TNAP, CDP-star luminescence, 1 M DEA | inhibition, % at 20 µM | actives 0.03% (n = 200,000);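 active = over 50% inhibition of tissue-nonspecific alkaline phosphatase at 20 µM in the single-dose screen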
PMI activator: activators of human PMI, primary screen, biochemical, fluorescence intensity, near-Km mannose 6-phosphate; purified human PMI, coupled resazurin fluorescence, 20 min; active compounds read high; 1 = vehicle control, 0 substrate-free wells; activation factor at 20 µM; actives 0.005% (n = 190,000);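 active = activation factor of 2 or more at 20 µM, relative to plate controls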
Hits are given with their value; i = inactive; nt = no result shown. Most compounds without a hit are left out; they make up all but 0.6% or so of the library.

SMILES | TNAP inh noacc | TNAP act hiacc | PMI act hi M6P | TNAP inh hi DEA | PMI activator
COc1ccc(/C=C/C(=O)OCC(=O)c2c(N)n(C)c(=O)n(C)c2=O)c(OC)c1 | i | i | i | i | i
CCOc1cccc(/C=N/NC(=O)c2cc(-c3cccn3C)n[nH]2)c1O | i | i | i | i | i
COc1ccc(N=Cc2ccc(-c3ccccc3)o2)cc1 | i | i | i | i | i
COC(=O)c1ccc(CN2CCN(C3CCCC3)C(CCO)C2)cc1 (stereo unspecified) | i | i | i | i | i
CC1=CC(C)(C)N2C(=O)C3(NCCc4c3[nH]c3ccccc43)c3cccc1c32 (stereo unspecified) | i | i | i | i | i
COc1ccc(-c2c3c([nH]c(=S)c2C#N)CCC3)cc1 | i | i | 2.1 | i | i
Cc1cc(-c2cccs2)n[nH]1 | i | i | i | i | i
COc1ccc(S(=O)(=O)CCC(=O)Nc2cccc(OC)c2)cc1 | i | i | i | i | i
Cc1nn(C)c(C)c1C1Nc2ccccc2C(=O)N1O (stereo unspecified) | i | i | 2 | i | i
Cc1cccc(NC(=O)c2sc3nc(-c4ccccc4)cn3c2C)n1 | i | i | i | i | i
CCCCc1nn2c(N)c(/C=C3\C=Nc4ccccc43)c(=O)nc2s1 | 66 | i | i | i | i
S=C1NC2(CCCC2)Nc2ccccc21 | i | i | 2.3 | i | i
O=C1c2ccccc2NC2(CCCC2)N1O | i | i | i | i | i
CCC(C)(C)NC(=O)C(c1ccc(F)cc1)N(Cc1cccs1)C(=O)c1cnccn1 (stereo unspecified) | i | i | i | i | i
O=C(Nc1n[nH]c(C2CCCCC2)n1)C1CCCCC1 | 72 | i | i | i | i
c1cc(Nc2ncnc3sc4c(c23)CCC4)ccn1 | i | i | i | i | i
CC(C)CSc1n[nH]c(=S)s1 | i | i | i | i | i
Cc1nn(Cc2ccccc2)c(Cl)c1C(=O)NCc1ccco1 | i | i | i | i | i
CCOc1cc(/C=C2\C(=O)N(c3nc(-c4ccc(Br)cc4)cs3)N=C2c2ccccc2)ccc1O | i | i | i | i | i
CCN(CC)c1ccc(N2C(=O)CSC2=S)cc1 | 57 | i | nt | i | nt
C/C(=N\NC(=O)CSCc1ccccc1Cl)c1cc(O)ccc1O | 75 | i | i | i | i
CCSc1ccccc1C(=O)N1CCN(c2ccc([N+](=O)[O-])cc2)CC1 | i | i | i | i | i
CCOc1ccc(C2=Nn3c(nnc3-c3ccccc3OC)SC2)cc1 | i | i | i | i | i
Cn1c(=O)n(C)c2cc(S(=O)(=O)N3CCOCC3)ccc21 | i | i | i | i | i
COc1ccc(C(=O)c2ccccc2)cc1 | i | i | i | i | i
SMILES | TNAP inh noacc | TNAP act hiacc | PMI act hi M6P | TNAP inh hi DEA | PMI activator
O=c1[nH][nH]c(-c2ccccc2O)c1C(C[N+](=O)[O-])c1ccc(Cl)cc1Cl (stereo unspecified) | 70 | i | i | i | i
NC(=O)c1cc(C(=O)c2ccccc2Cl)c[nH]1 | i | i | i | i | i
O=c1c(OC2OC(CO)C(O)C(O)C2O)c(-c2ccc(O)c(O)c2)oc2cc(O)cc(O)c12 (stereo unspecified) | i | i | i | i | i
CCOC(=O)C1=C(Nc2ccccc2)CC(C)(O)C(C(=O)OCC)C1c1ccc(Cl)cc1 (stereo unspecified) | i | i | i | i | i
COc1ccc(Cn2c(-c3ccc(C)cc3)c[n+]3ccccc23)cc1 | i | i | i | i | i
CC1CC2(CC(C)(C(=O)CSc3n[nH]c(-c4ccccc4Cl)n3)OC2=O)C(=O)O1 (stereo unspecified) | 53 | i | i | i | i
COc1ccc(N=C(NN)c2ccc3ccccc3n2)cc1 | i | i | 2.3 | i | i
O=C(CCC(=O)Nc1cccc(Cl)c1)N/N=C/c1cc([N+](=O)[O-])ccc1O | 80 | i | i | i | i
Cc1cccc(-c2cc3nc(C)cc(NCCCN(C)C)n3n2)c1 | 53 | i | i | i | i
Cc1cc(C)c2c(N=NN3CCCCC3)[nH]nc2n1 | i | i | i | i | i
O=C(Nc1ccc(Cl)cc1)[C@@H]1[C@@H]2C(=O)N(c3ccc4ccccc4c3)C(=O)[C@@H]2[C@H]2C=CC=NN21 | i | i | 2 | i | i
COC(=O)C(NNc1ccccc1)(NC(=O)c1cccc(F)c1)C(F)(F)F (stereo unspecified) | i | i | 2.2 | i | i
Cc1cc(C)nc(NN2C(=O)/C(=C/c3ccc(O)cc3)SC2=S)n1 | 94 | i | i | i | i
O=C1NN=C(CSc2n[nH]c(=S)s2)CS1 | i | i | 2.1 | i | i
